Assays:
D(2) dopamine receptor = D(2) dopamine receptor (Homo sapiens, UniProt P14416); assay: Displacement of [3H]spiperone from human dopamine D2 receptor expressed in HEK293 cell membranes by liquid scintillation counting based competition binding assay
Outline: (§1)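 Competition binding on membranes from stably transfected cell lines ([…]), clones selected with G418. Buffer 50 mM Tris, 4 mM MgCl₂, pH 7.4 with 0.7 nM radioligand and increasing compound concentrations. Duplicate tubes incubated at 30 °C for 50 min, then rapid filtration through GF/B filters and cold-buffer wash. Compounds from 10^-1 M DMSO stock. Ki as mean of three to five experiments, racemates.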

[1] = target: T1, 5-hydroxytryptamine receptor 1A (Rattus norvegicus, UniProt P19327); assay: Displacement of [3H]8-OH-DPAT from rat 5HT1A receptor expressed in CHO cell membranes by liquid scintillation counting based competition binding assay; outline: as §1
T1 sequence (P19327 whole entry): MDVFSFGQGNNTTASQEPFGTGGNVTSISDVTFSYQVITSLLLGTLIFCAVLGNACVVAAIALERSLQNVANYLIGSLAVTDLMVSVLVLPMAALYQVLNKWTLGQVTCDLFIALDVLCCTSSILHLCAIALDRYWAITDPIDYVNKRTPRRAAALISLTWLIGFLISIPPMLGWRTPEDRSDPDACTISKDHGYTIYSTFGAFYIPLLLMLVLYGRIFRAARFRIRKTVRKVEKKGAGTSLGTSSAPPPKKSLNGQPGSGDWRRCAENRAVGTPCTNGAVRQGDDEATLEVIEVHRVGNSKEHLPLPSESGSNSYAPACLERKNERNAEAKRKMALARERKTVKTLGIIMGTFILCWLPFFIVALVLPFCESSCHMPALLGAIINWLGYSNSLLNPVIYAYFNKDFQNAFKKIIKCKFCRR

[2] = target: 5-hydroxytryptamine receptor 2A (Homo sapiens, UniProt P28223); assay: Displacement of [3H]ketanserin from human 5HT2A receptor expressed in HEK293 cell membranes by liquid scintillation counting based competition binding assay; outline: as §1
D(3) dopamine receptor = D(3) dopamine receptor (Homo sapiens, UniProt P35462); assay: Displacement of [3H]spiperone from human dopamine D3 receptor expressed in HEK293 cell membranes by liquid scintillation counting based competition binding assay; outline: as §1
D(1A) dopamine receptor = D(1A) dopamine receptor (Homo sapiens, UniProt P21728); assay: Displacement of [3H]SCH23390 from human dopamine D1 receptor expressed in HEK293 cell membranes by liquid scintillation counting based competition binding assay; outline: as §1
Sequence of D(1A) dopamine receptor (P21728 whole entry): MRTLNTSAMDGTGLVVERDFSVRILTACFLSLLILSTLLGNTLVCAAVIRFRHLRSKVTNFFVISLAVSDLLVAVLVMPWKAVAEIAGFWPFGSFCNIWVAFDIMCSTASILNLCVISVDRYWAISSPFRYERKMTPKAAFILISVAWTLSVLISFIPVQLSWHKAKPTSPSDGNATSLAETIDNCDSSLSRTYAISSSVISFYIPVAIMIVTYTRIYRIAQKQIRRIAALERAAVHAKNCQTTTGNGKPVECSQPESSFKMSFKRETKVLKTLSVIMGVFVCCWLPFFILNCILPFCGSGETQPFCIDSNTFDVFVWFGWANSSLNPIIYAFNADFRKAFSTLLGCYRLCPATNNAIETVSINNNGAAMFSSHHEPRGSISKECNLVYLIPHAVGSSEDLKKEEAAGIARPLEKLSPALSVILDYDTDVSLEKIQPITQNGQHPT

Sequence of 5-hydroxytryptamine receptor 2A (P28223 whole entry): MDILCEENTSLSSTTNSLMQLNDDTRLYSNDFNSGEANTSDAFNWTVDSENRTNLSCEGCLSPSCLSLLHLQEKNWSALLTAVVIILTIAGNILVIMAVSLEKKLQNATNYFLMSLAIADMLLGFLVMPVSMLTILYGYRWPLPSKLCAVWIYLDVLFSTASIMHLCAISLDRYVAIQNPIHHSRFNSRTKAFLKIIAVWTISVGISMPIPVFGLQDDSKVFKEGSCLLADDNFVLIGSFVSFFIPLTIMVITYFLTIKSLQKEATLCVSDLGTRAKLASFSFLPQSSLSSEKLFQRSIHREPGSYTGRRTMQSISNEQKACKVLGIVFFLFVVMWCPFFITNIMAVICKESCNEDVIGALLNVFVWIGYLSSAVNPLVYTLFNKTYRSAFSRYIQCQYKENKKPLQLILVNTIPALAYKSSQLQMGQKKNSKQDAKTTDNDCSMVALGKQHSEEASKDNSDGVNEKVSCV
Sequence of D(2) dopamine receptor (P14416 whole entry): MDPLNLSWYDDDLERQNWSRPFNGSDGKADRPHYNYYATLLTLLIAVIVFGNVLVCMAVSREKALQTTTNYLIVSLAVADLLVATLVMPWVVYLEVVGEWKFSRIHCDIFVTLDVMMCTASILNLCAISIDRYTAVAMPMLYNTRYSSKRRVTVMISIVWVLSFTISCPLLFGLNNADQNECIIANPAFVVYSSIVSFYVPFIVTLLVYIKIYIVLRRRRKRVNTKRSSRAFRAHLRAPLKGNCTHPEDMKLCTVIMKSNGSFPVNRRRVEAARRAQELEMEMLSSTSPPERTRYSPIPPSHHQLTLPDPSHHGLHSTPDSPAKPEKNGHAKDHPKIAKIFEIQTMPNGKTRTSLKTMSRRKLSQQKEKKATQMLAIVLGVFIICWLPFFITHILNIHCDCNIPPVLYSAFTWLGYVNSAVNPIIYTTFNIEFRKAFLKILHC
Sequence of D(3) dopamine receptor (P35462 whole entry): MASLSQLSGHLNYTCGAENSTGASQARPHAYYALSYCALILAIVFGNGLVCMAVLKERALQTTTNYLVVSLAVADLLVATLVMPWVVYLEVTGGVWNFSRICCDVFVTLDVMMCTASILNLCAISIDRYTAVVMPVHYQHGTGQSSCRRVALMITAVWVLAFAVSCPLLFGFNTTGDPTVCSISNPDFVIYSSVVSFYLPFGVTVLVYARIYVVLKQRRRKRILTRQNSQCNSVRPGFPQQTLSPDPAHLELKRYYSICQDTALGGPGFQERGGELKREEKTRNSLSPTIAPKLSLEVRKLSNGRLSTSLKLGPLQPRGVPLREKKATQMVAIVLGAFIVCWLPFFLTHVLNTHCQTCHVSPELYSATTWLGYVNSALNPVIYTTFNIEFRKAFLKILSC

| Structure (SMILES) | Ki (D(2) dopamine receptor) [nM] | Ki [1] [nM] | Ki [2] [nM] | Ki (D(3) dopamine receptor) [nM] | Ki (D(1A) dopamine receptor) [nM] |
| --- | --- | --- | --- | --- | --- |
| CN1CCc2cc(N)c(O)cc2C(c2ccccc2)C1 (racemic) | > 1000 | > 1000 | > 1000 | > 1000 | 334 |
| CN1CCc2cc(O)c(N)cc2C(c2ccccc2)C1 (racemic) | > 1000 | > 1000 | > 1000 | > 1000 | 351 |
| CN1CCc2cc(NCc3cccc(Cl)c3)c(O)cc2C(c2ccccc2)C1 (racemic) | > 1000 | 479 | 10.3 | – | 277 |
| Cc1cccc(CNc2cc3c(cc2O)C(c2ccccc2)CN(C)CC3)c1 (racemic) | > 1000 | > 1000 | 9.95 | – | 370 |
| Cc1ccccc1CNc1cc2c(cc1O)C(c1ccccc1)CN(C)CC2 (racemic) | > 1000 | > 1000 | 192 | – | 292 |
| Cc1ccc(-c2cc3c(cc2O)C(c2ccccc2)CN(C)CC3)cc1 (racemic) | > 1000 | – | – | > 1000 | > 1000 |
| CN1CCc2cc(-c3ccc4ccccc4c3)c(O)cc2C(c2ccccc2)C1 (racemic) | > 1000 | – | – | – | > 1000 |
| CN1CCc2cc(O)c(CO)cc2C(c2ccccc2)C1 (racemic) | > 1000 | – | – | > 1000 | > 1000 |
| CN1CCc2cc(O)c(CN)cc2C(c2ccccc2)C1 (racemic) | > 1000 | – | – | > 1000 | > 1000 |
| CN1CCc2ccc(N)cc2C(c2ccccc2)C1 (racemic) | > 1000 | – | – | > 1000 | 583 |
| CNc1ccc2c(c1)C(c1ccccc1)CN(C)CC2 (racemic) | > 1000 | – | – | – | > 1000 |
| CN1CCc2ccc(N(C)C)cc2C(c2ccccc2)C1 (racemic) | > 1000 | – | – | – | > 1000 |
| CN1CCc2cc3oc(=O)[nH]c3cc2C(c2ccccc2)C1 (racemic) | > 1000 | – | – | – | > 1000 |
| CN1CCc2cc3c(cc2C(c2ccccc2)C1)NC(=O)CO3 (racemic) | > 1000 | – | – | – | > 1000 |

Results, then the compound that gave them:

| Ki (D(2) dopamine receptor) [nM] | Ki [1] [nM] | Ki [2] [nM] | Ki (D(3) dopamine receptor) [nM] | Ki (D(1A) dopamine receptor) [nM] | Structure (SMILES) |
| --- | --- | --- | --- | --- | --- |
| > 1000 | > 1000 | 133 | > 1000 | 207 | CN1CCc2ccc(O)cc2C(c2ccccc2)C1 (racemic) |
| > 1000 | – | – | > 1000 | > 1000 | CN1CCc2cc(O)ccc2C(c2ccccc2)C1 (racemic) |
| > 1000 | > 1000 | 4.52 | > 1000 | 665 | CN1CCc2cc(NCc3ccccc3)c(O)cc2C(c2ccccc2)C1 (racemic) |
| > 1000 | > 1000 | 862 | – | 756 | Cc1ccc(CNc2cc3c(cc2O)C(c2ccccc2)CN(C)CC3)cc1 (racemic) |
| > 1000 | – | – | – | > 1000 | CC(=O)Nc1cc2c(cc1O)C(c1ccccc1)CN(C)CC2 (racemic) |
| > 1000 | – | – | – | > 1000 | CN1CCc2cc(-n3cccc3)c(O)cc2C(c2ccccc2)C1 (racemic) |
| > 1000 | > 1000 | 163 | > 1000 | 216 | Cc1cccc(-c2cc3c(cc2O)C(c2ccccc2)CN(C)CC3)c1 (racemic) |
| > 1000 | – | – | – | 912 | Cc1ccccc1-c1cc2c(cc1O)C(c1ccccc1)CN(C)CC2 (racemic) |
| > 1000 | > 1000 | 826 | – | 349 | CN1CCc2cc(-c3ccc(O)cc3)c(O)cc2C(c2ccccc2)C1 (racemic) |
| > 1000 | – | – | > 1000 | > 1000 | CN1CCc2cc(N)ccc2C(c2ccccc2)C1 (racemic) |
| > 1000 | – | – | – | > 1000 | CN1CCc2cc3ocnc3cc2C(c2ccccc2)C1 (racemic) |
| > 1000 | – | – | – | > 1000 | CN1CCN(c2nc3cc4c(cc3o2)CCN(C)CC4c2ccccc2)CC1 (racemic) |
| > 1000 | – | – | > 1000 | > 1000 | CCN(CC)c1cc2c(cc1O)C(c1ccccc1)CN(C)CC2 (racemic) |
